Test results: ChEMBL document CHEMBL4330069, “Boosting the efficacy of anti-MRSA β-lactam antibiotics via an easily accessible, non-cytotoxic and orally bioavailable FtsZ inhibitor” (Eur J Med Chem, 2019)
≈ marks a conversion by molar mass, not a printed value.

Experiments:
[1] = Half life in Sprague-Dawley rat at 1 mg/kg, iv by UPLC-MS/MS analysis; type: ADME, organism-based; conditions: in vivo
Summary of the method: (§1)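 Male Sprague–Dawley rats (250-280 g) dosed IV at 1 mg/kg or by oral feeding at 50 mg/kg. Jugular blood taken from 5 to 420 min (IV) or 2 to 600 min (oral). Plasma proteins precipitated with methanol, then analysed by UPLC-MS/MS with positive ESI. Parameters from non-compartmental analysis.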

Staphylococcus aureus [2] = experiment: Antibacterial activity against multidrug-resistant Staphylococcus aureus isolate 2919 by broth microdilution assay; type: functional
Summary of the method: (§2)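 Broth microdilution MIC per CLSI guidelines against clinical MRSA isolates, for β-lactams and test compound alone and in combination. Compounds were dissolved in DMSO. Growth was read by eye, in duplicate. FIC index = FIC(compound) + FIC(drug); synergy defined as FIC index ≤0.5.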

Staphylococcus aureus [3] = experiment: Synergistic antibacterial activity against multidrug-resistant Staphylococcus aureus isolate 1402 in presence of methicillin by broth microdilution assay; type: functional
Summary of the method: (§3)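 Clinical MRSA isolate panel; compound and β-lactam tested alone and in combination by CLSI broth microdilution, compounds dissolved in DMSO, growth inhibition scored by eye, run in duplicate. FIC index = FIC(compound) + FIC(drug), each the MIC in combination divided by the MIC alone; an index ≤ 0.5 was called synergy.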

Staphylococcus aureus [4] = experiment: Antibacterial activity against multidrug-resistant Staphylococcus aureus isolate 2895 by broth microdilution assay; type: functional; summary of the method: as §2
L929 = experiment: Cytotoxicity against mouse L929 cells by MTS assay; type: cell-based
Summary of the method: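 MTS assay on L929 mouse fibroblasts; IC50 reported as the average of three independent measurements.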

Staphylococcus aureus [5] = experiment: Antibacterial activity against multidrug-resistant Staphylococcus aureus isolate 1449 by broth microdilution assay; type: functional; summary of the method: as §2
Staphylococcus aureus [6] = experiment: Synergistic antibacterial activity against multidrug-resistant Staphylococcus aureus isolate 85 in presence of methicillin by broth microdilution assay; type: functional
Staphylococcus aureus [7] = experiment: Synergistic antibacterial activity against multidrug-resistant Staphylococcus aureus isolate 256 in presence of cloxacillin by broth microdilution assay; type: functional
Summary of the method: (§4)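 CLSI broth microdilution on clinical MRSA isolates. MICs were measured for the β-lactam alone, the test agent alone and the two combined. Compounds were dissolved in DMSO, and growth inhibition was scored by eye. FIC index is the sum, over both agents, of MIC in combination divided by MIC alone. An FIC index ≤0.5 was taken as synergy.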

Staphylococcus aureus [8] = experiment: Antibacterial activity against multidrug-resistant Staphylococcus aureus isolate 3332 by broth microdilution assay; type: functional; summary of the method: as §2
Staphylococcus aureus [9] = experiment: Synergistic antibacterial activity against multidrug-resistant Staphylococcus aureus isolate 2973 in presence of methicillin by broth microdilution assay; type: functional; summary of the method: as §4
Staphylococcus aureus [10] = experiment: Synergistic antibacterial activity against multidrug-resistant Staphylococcus aureus isolate 1449 in presence of amoxicillin by broth microdilution assay; type: functional; summary of the method: as §3
Staphylococcus aureus [11] = experiment: Synergistic antibacterial activity against multidrug-resistant Staphylococcus aureus isolate 231 in presence of methicillin by broth microdilution assay; type: functional; summary of the method: as §3
Staphylococcus aureus [12] = experiment: Synergistic antibacterial activity against multidrug-resistant Staphylococcus aureus isolate 417 in presence of cloxacillin by broth microdilution assay; type: functional
Staphylococcus aureus [13] = experiment: Synergistic antibacterial activity against multidrug-resistant Staphylococcus aureus isolate 2728 in presence of cloxacillin by broth microdilution assay; type: functional; summary of the method: as §4
Staphylococcus aureus [14] = experiment: Synergistic antibacterial activity against multidrug-resistant Staphylococcus aureus isolate 1136 in presence of methicillin by broth microdilution assay; type: functional; summary of the method: as §3
Staphylococcus aureus [15] = experiment: Synergistic antibacterial activity against multidrug-resistant Staphylococcus aureus isolate 1136 assessed as fractional Inhibitory concentration index in presence of amoxicillin by broth microdilution assay; type: functional
Summary of the method: (§5)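 CLSI broth microdilution run on clinical MRSA isolates with each β-lactam alone, the test agent alone, and the two combined; agents dissolved in DMSO. Growth inhibition was read by eye. FIC index = FIC(compound) + FIC(β-lactam), where each FIC is the MIC in combination divided by the MIC alone. An index ≤0.5 was taken as synergy.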

Staphylococcus aureus [16] = experiment: Synergistic antibacterial activity against multidrug-resistant Staphylococcus aureus isolate 1717 in presence of amoxicillin by broth microdilution assay; type: functional; summary of the method: as §3
Staphylococcus aureus [17] = experiment: Synergistic antibacterial activity against multidrug-resistant Staphylococcus aureus isolate 231 assessed as fractional Inhibitory concentration index in presence of cloxacillin by broth microdilution assay; type: functional; summary of the method: as §5
Staphylococcus aureus [18] = experiment: Synergistic antibacterial activity against multidrug-resistant Staphylococcus aureus isolate 757 in presence of methicillin by broth microdilution assay; type: functional
Staphylococcus aureus [19] = experiment: Synergistic antibacterial activity against multidrug-resistant Staphylococcus aureus isolate 358 in presence of cefuroxime by broth microdilution assay; type: functional
Staphylococcus aureus [20] = experiment: Synergistic antibacterial activity against multidrug-resistant Staphylococcus aureus isolate 254 in presence of amoxicillin by broth microdilution assay; type: functional; summary of the method: as §4
Staphylococcus aureus [21] = experiment: Synergistic antibacterial activity against multidrug-resistant Staphylococcus aureus isolate 85 in presence of meropenem by broth microdilution assay; type: functional
Staphylococcus aureus [22] = experiment: Synergistic antibacterial activity against multidrug-resistant Staphylococcus aureus isolate 1136 in presence of cloxacillin by broth microdilution assay; type: functional; summary of the method: as §3
Staphylococcus aureus [23] = experiment: Synergistic antibacterial activity against multidrug-resistant Staphylococcus aureus isolate 2901 in presence of meropenem by broth microdilution assay; type: functional; summary of the method: as §4
Staphylococcus aureus [24] = experiment: Synergistic antibacterial activity against multidrug-resistant Staphylococcus aureus isolate 85 in presence of cefuroxime by broth microdilution assay; type: functional
Staphylococcus aureus [25] = experiment: Antibacterial activity against multidrug-resistant Staphylococcus aureus isolate 757 by broth microdilution assay; type: functional; summary of the method: as §2
Staphylococcus aureus [26] = experiment: Synergistic antibacterial activity against multidrug-resistant Staphylococcus aureus isolate 3332 in presence of amoxicillin by broth microdilution assay; type: functional; summary of the method: as §4
Staphylococcus aureus [27] = experiment: Synergistic antibacterial activity against multidrug-resistant Staphylococcus aureus isolate 2919 in presence of cefuroxime by broth microdilution assay; type: functional; summary of the method: as §4
Staphylococcus aureus [28] = experiment: Synergistic antibacterial activity against multidrug-resistant Staphylococcus aureus isolate 3267 assessed as fractional Inhibitory concentration index in presence of meropenem by broth microdilution assay; type: functional
Staphylococcus aureus [29] = experiment: Antibacterial activity against multidrug-resistant Staphylococcus aureus isolate 200 by broth microdilution assay; type: functional; summary of the method: as §2
[30] = Oral bioavailability in Sprague-Dawley rat at 50 mg/kg by UPLC-MS/MS analysis; type: ADME, organism-based; conditions: in vivo; summary of the method: as §1
Staphylococcus aureus [31] = experiment: Antibacterial activity against multidrug-resistant Staphylococcus aureus isolate 254 by broth microdilution assay; type: functional; summary of the method: as §2
Staphylococcus aureus [32] = experiment: Antibacterial activity against multidrug-resistant Staphylococcus aureus isolate 1749 by broth microdilution assay; type: functional; summary of the method: as §2
Staphylococcus aureus [33] = experiment: Synergistic antibacterial activity against multidrug-resistant Staphylococcus aureus isolate 2901 assessed as fractional Inhibitory concentration index in presence of methicillin by broth microdilution assay; type: functional
Staphylococcus aureus [34] = experiment: Synergistic antibacterial activity against multidrug-resistant Staphylococcus aureus isolate 2490 assessed as fractional Inhibitory concentration index in presence of amoxicillin by broth microdilution assay; type: functional; summary of the method: as §5
Staphylococcus aureus [35] = experiment: Synergistic antibacterial activity against multidrug-resistant Staphylococcus aureus isolate 2728 in presence of methicillin by broth microdilution assay; type: functional; summary of the method: as §4
Staphylococcus aureus [36] = experiment: Antibacterial activity against multidrug-resistant Staphylococcus aureus isolate 1136 by broth microdilution assay; type: functional; summary of the method: as §2
Staphylococcus aureus [37] = experiment: Synergistic antibacterial activity against multidrug-resistant Staphylococcus aureus isolate 2895 assessed as fractional Inhibitory concentration index in presence of methicillin by broth microdilution assay; type: functional
Staphylococcus aureus [38] = experiment: Synergistic antibacterial activity against multidrug-resistant Staphylococcus aureus isolate 2919 in presence of meropenem by broth microdilution assay; type: functional; summary of the method: as §4
Staphylococcus aureus [39] = experiment: Synergistic antibacterial activity against multidrug-resistant Staphylococcus aureus isolate 1136 assessed as fractional Inhibitory concentration index in presence of methicillin by broth microdilution assay; type: functional; summary of the method: as §5

CCCCCCCCCNc1ccc(F)c(C(N)=O)c1F
half-life [1]: 5.5 h
MIC (Staphylococcus aureus [2]): 16 µg/mL (≈ 53.6 µM)
MIC (Staphylococcus aureus [3]): 2 µg/mL
MIC (Staphylococcus aureus [4]): 16 µg/mL (≈ 53.6 µM)
IC50 (L929): > 100 µM
MIC (Staphylococcus aureus [5]): 4 µg/mL (≈ 13.4 µM)
MIC (Staphylococcus aureus [6]): 4 µg/mL
MIC (Staphylococcus aureus [7]): 1 µg/mL
MIC (Staphylococcus aureus [8]): 16 µg/mL (≈ 53.6 µM)
MIC (Staphylococcus aureus [9]): 4 µg/mL
MIC (Staphylococcus aureus [10]): 0.5 µg/mL
MIC (Staphylococcus aureus [11]): 4 µg/mL
MIC (Staphylococcus aureus [12]): 2 µg/mL
MIC (Staphylococcus aureus [13]): 1 µg/mL
MIC (Staphylococcus aureus [14]): 4 µg/mL
fractional inhibitory concentration index (FICI) (Staphylococcus aureus [15]): 1
MIC (Staphylococcus aureus [16]): 2 µg/mL
fractional inhibitory concentration index (FICI) (Staphylococcus aureus [17]): 0.3
MIC (Staphylococcus aureus [18]): 4 µg/mL
MIC (Staphylococcus aureus [19]): 2 µg/mL
MIC (Staphylococcus aureus [20]): 8 µg/mL
MIC (Staphylococcus aureus [21]): 8 µg/mL
MIC (Staphylococcus aureus [22]): 2 µg/mL
MIC (Staphylococcus aureus [23]): 4 µg/mL
MIC (Staphylococcus aureus [24]): 2 µg/mL
MIC (Staphylococcus aureus [25]): 128 µg/mL (≈ 429 µM)
MIC (Staphylococcus aureus [26]): 8 µg/mL
MIC (Staphylococcus aureus [27]): 2 µg/mL
fractional inhibitory concentration index (FICI) (Staphylococcus aureus [28]): 4
MIC (Staphylococcus aureus [29]): 1020 µg/mL (≈ 3430 µM)
bioavailability [30]: 13%
MIC (Staphylococcus aureus [31]): 16 µg/mL (≈ 53.6 µM)
MIC (Staphylococcus aureus [32]): 2 µg/mL (≈ 6.7 µM)
fractional inhibitory concentration index (FICI) (Staphylococcus aureus [33]): 0
fractional inhibitory concentration index (FICI) (Staphylococcus aureus [34]): 0.6
MIC (Staphylococcus aureus [35]): 4 µg/mL
MIC (Staphylococcus aureus [36]): 16 µg/mL (≈ 53.6 µM)
fractional inhibitory concentration index (FICI) (Staphylococcus aureus [37]): 0.3
MIC (Staphylococcus aureus [38]): 4 µg/mL
fractional inhibitory concentration index (FICI) (Staphylococcus aureus [39]): 0.3
